Results reported in ChEMBL document CHEMBL1155352, “Antiparasitic activities of novel, orally available fumagillin analogs” (Bioorg Med Chem Lett, 2009).
Converted amounts (≈) assume the structure as drawn. The source made the active and inactive calls. The calls are words filed in the database; no cut-off is given here.

Experiments:
[1] = system: Plasmodium falciparum; assay: Antiparasitic activity against Plasmodium falciparum D2 infected in human erythrocytes after 72 hrs by FACS; format: functional, organism-based
[2] = system: Trypanosoma brucei; assay: Antiparasitic activity against Trypanosoma brucei 427 after 48 hrs; format: functional, organism-based
[3] = system: Entamoeba histolytica; assay: Antiparasitic activity against Entamoeba histolytica HMI:IMSS trophozoites after 60 hrs; format: functional, organism-based, HM-1:IMSS
[4] = system: Leishmania donovani; assay: Antiparasitic activity against Leishmania donovani at <100 ug/mL; format: functional, organism-based
[5] = molecular target: Methionine aminopeptidase 2 (Homo sapiens) (UniProt P50579); assay: Inhibition of human MetAP2 assessed as residual activity at 800 nM after 8 hrs by Met-AMC based fluorescence assay
Sequence of Methionine aminopeptidase 2 (Homo sapiens) (P50579 2-478 limits assumed): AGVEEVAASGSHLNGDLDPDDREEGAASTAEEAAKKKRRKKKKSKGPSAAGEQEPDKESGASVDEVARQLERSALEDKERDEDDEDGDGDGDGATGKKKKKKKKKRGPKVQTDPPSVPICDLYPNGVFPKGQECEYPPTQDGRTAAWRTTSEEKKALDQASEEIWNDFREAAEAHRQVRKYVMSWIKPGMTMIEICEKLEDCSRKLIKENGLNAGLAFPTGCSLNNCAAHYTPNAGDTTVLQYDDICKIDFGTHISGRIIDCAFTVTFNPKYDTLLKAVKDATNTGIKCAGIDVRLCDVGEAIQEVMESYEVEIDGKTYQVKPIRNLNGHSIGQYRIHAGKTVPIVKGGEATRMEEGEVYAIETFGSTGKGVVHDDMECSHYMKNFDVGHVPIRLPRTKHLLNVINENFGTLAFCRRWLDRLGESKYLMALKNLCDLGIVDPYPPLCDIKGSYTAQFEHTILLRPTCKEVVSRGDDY
How it was run: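 Human MetAP2 (80 nM) preincubated with compound at 800 nM for 8 h; remaining free enzyme activity then read by Met-AMC fluorescence and reported as residual activity.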

[6] = system: Plasmodium falciparum; assay: Antiparasitic activity against Plasmodium falciparum W2 infected in human erythrocytes after 72 hrs by FACS; format: functional, organism-based
[7] = system: Plasmodium berghei; assay: Antiparasitic activity against Plasmodium berghei infected Swiss Webster mice (Mus musculus) assessed as protection against parasite infection at 25 mg/kg, subcutaneously administered every 12 hrs for 4 days measured after 12 days; format: functional, organism-based; parameters: dose 25 mg/kg
How it was run: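 P. berghei-infected mice, infected on Day 1, dosed subcutaneously with 25 mg/kg every 12 h; PBS-dosed controls. Survival followed over days post infection; each data point mean of triplicates.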

[8] = Entamoeba histolytica, HM-1:IMSS, 60 h, read-out: IC50
[9] = Plasmodium falciparum, W2, 72 h, read-out: IC50
[10] = Trypanosoma brucei, 427, 48 h, read-out: IC50
[11] = Plasmodium falciparum, D2, 72 h, read-out: IC50

Compound | IC50 ([1]; BLD = below limit of detection) | IC50 ([2]; BLD = below limit of detection) | IC50 [3, 8] [µg/mL] | Activity [4] | Activity [5] [%] | IC50 [6, 9] [µg/mL] | IC50 [2, 10] [µg/mL] | IC50 [1, 11] [µg/mL] | IC50 ([3]; BLD = below limit of detection) | IC50 ([6]; BLD = below limit of detection) | Activity [7]
CO[C@@H]1[C@H](OC(=O)NC(C)(C)C(=O)N2CCN(Cc3ccccc3)CC2)CC[C@]2(CO2)[C@H]1[C@@]1(C)O[C@@H]1CC=C(C)C | BLD | BLD | 2.54 (≈ 4.46 µM) | inactive |  |  |  |  |  |  | 
CO[C@@H]1[C@H](OC(=O)N2CCC(C(=O)O)CC2)CC[C@]2(CO2)[C@H]1[C@@]1(C)O[C@@H]1CC=C(C)C |  | BLD | 0.087 (≈ 0.199 µM) | inactive | 8 | 0.0367 (≈ 0.0839 µM) |  |  |  |  | 
CO[C@@H]1[C@H](OC(=O)/C=C/C=C/C=C/C=C/C(=O)O)CC[C@]2(CO2)[C@H]1[C@@]1(C)O[C@@H]1CC=C(C)C [FUMAGILLIN] |  |  | 0.005 (≈ 0.0109 µM) |  |  | 0.0996 (≈ 0.217 µM) | 26 (≈ 56.7 µM) |  |  |  | 
CO[C@@H]1[C@H](OC(=O)N[C@@H](C(=O)NCCCN(C)C)C(C)C)CC[C@]2(CO2)[C@H]1[C@@]1(C)O[C@@H]1CC=C(C)C |  |  | 2.28 (≈ 4.47 µM) | inactive |  |  | 25 (≈ 49 µM) | 0.0263 (≈ 0.0516 µM) |  |  | 
CO[C@@H]1[C@H](OC(=O)N[C@@H](C(N)=O)C(C)C)CC[C@]2(CO2)[C@H]1[C@@]1(C)O[C@@H]1CCC(C)(C)O |  | BLD |  | inactive | 90 |  |  |  | BLD | BLD | 
CO[C@@H]1[C@H](OC(=O)NN2CCOCC2)CC[C@]2(CO2)[C@H]1[C@@]1(C)O[C@@H]1CC=C(C)C |  |  | 0.01 (≈ 0.0244 µM) | inactive | 6 | 0.00774 (≈ 0.0189 µM) | 28 (≈ 68.2 µM) |  |  |  | 
CO[C@@H]1[C@H](OC(=O)N[C@@H](C(=O)NCCC2CCCN2C)C(C)C)CC[C@]2(CO2)[C@H]1[C@@]1(C)O[C@@H]1CC=C(C)C (some centres not stated) |  |  | 1.39 (≈ 2.59 µM) | inactive | 5 |  | 19 (≈ 35.5 µM) | 0.0347 (≈ 0.0648 µM) |  |  | Active
CO[C@@H]1[C@H](OC(=O)NCc2ccc(C(=O)O)cc2)CC[C@]2(CO2)[C@H]1[C@@]1(C)O[C@@H]1CC=C(C)C |  |  | 0.01 (≈ 0.0218 µM) | Active | 3 | 0.0205 (≈ 0.0446 µM) | 42 (≈ 91.4 µM) |  |  |  | 
CO[C@@H]1[C@H](OC(=O)N[C@@H](C(=O)Nc2cccc(C(=O)O)c2)C(C)C)CC[C@]2(CO2)[C@H]1[C@@]1(C)O[C@@H]1CC=C(C)C |  |  | 0.497 (≈ 0.913 µM) | inactive | 4 |  | 14 (≈ 25.7 µM) | 0.136 (≈ 0.25 µM) |  |  | 
CO[C@@H]1[C@H](OC(=O)NC(=O)CCl)CC[C@]2(CO2)[C@H]1[C@@]1(C)O[C@@H]1CC=C(C)C [O-CHLOROACETYLCARBAMOYLFUMAGILLOL] |  |  | 0.026 (≈ 0.0647 µM) |  |  | 0.0123 (≈ 0.0306 µM) | 2.8 (≈ 6.97 µM) |  |  |  | 
CO[C@@H]1[C@H](OC(=O)N[C@H]2CN3CCC2CC3)CC[C@]2(CO2)[C@H]1[C@@]1(C)O[C@@H]1CC=C(C)C |  |  | 1.26 (≈ 2.9 µM) | inactive |  | 0.0394 (≈ 0.0907 µM) |  |  |  |  | 
CO[C@@H]1[C@H](OC(=O)N[C@@H](C(=O)NN2CCCCC2)C(C)C)CC[C@]2(CO2)[C@H]1[C@@]1(C)O[C@@H]1CC=C(C)C |  |  | 0.0643 (≈ 0.127 µM) | inactive |  |  | 55 (≈ 108 µM) | 0.0288 (≈ 0.0567 µM) |  |  | 
